Experimental data pooled from the literature.
Lines come from different studies, so protocols differ.
PPO3: PPO3 (Agaricus bisporus, UniProt C7FF04)
PFF0160c: Dihydroorotate dehydrogenase (quinone), mitochondrial (PFF0160c, Plasmodium falciparum, UniProt Q08210)
KDM1A: Lysine-specific histone demethylase 1A (KDM1A, Homo sapiens, UniProt O60341)
PARP1: Poly [ADP-ribose] polymerase 1 (PARP1, Homo sapiens, UniProt P09874)
AURKB: Aurora kinase B (AURKB, Homo sapiens, UniProt Q96GD4)
PDE5A: cGMP-specific 3',5'-cyclic phosphodiesterase (PDE5A, Homo sapiens, UniProt O76074)
MEP1A: Meprin A subunit alpha (MEP1A, Homo sapiens, UniProt Q16819)

Nc1nc(N)c(N=Nc2ccccc2[N+](=O)[O-])c(Cl)n1
IC50 (PPO3; enzyme activity, inhibitor, absorbance): 24.7 µM

Cc1cc(Nc2ccc(Cl)cc2)n2nc(CN(C)C)nc2n1
IC50 (PFF0160c; enzyme activity, inhibitor): > 10 µM

CCCCc1ccc(-c2ccc(-c3cc(C(=O)O)c4cc(Cl)cc(Cl)c4n3)o2)cc1
IC50 (Eukaryotic initiation factor 4A-I (EIF4A1, Homo sapiens, UniProt P60842); ATPase activity, inhibitor, absorbance): 52.1 µM

CCCSc1nc(Sc2nnnn2C)c2nnn(C3CCCC3)c2n1
IC50 (KDM1A; enzyme activity, inhibitor, fluorescence): 0.413 µM

Cc1cc(Nc2ccc(Cl)cc2)n2nc(CCN)nc2n1
IC50 (PFF0160c; enzyme activity, inhibitor): > 10 µM

O=C(O)CCCC(=O)N1CCN(C(=O)c2cc(Cc3n[nH]c(=O)c4ccccc34)ccc2F)CC1
IC50 (PARP1; enzyme activity, inhibitor): 0.0067 µM

CNCCc1nc2nc(C)cc(Nc3cccc(Cl)c3)n2n1
IC50 (PFF0160c; enzyme activity, inhibitor): > 10 µM

COc1ccc2c(Oc3ccc4c(C(=O)Nc5ccccc5N)cccc4c3)ccnc2c1
IC50 (AURKB; enzyme activity, inhibitor): 0.009 µM

Cc1cc(Nc2cccc(Cl)c2)n2nc(CN(C)C)nc2n1
IC50 (PFF0160c; enzyme activity, inhibitor): > 10 µM

CCN1C(=O)[C@H]2Cc3c([nH]c4ccccc34)[C@H](c3ccc(OC)c(OC)c3)N2C1=O
IC50 (PDE5A; enzyme activity, inhibitor, FP): 7 µM

Cc1cc(Nc2cc3ncccc3c(N[C@@H]3C[C@H]4CC[C@@H](C3)N4CCC#N)n2)n[nH]1
IC50 (AURKB; target engagement in cells, inhibitor, BRET): > 10 µM

Cc1cc(Nc2ccc3c(c2)CCCC3)n2ccnc2n1
IC50 (PFF0160c; enzyme activity, inhibitor): 0.1 µM

CN1CCN(c2ccc(Nc3ncc4cc(C#N)c(=O)n(C5CCCC5)c4n3)cc2)CC1
IC50 (Tyrosine-protein kinase TXK (TXK, Homo sapiens, UniProt P42681); enzyme activity, inhibitor): 0.638 µM

CC(C)(C)n1nc(-c2ccc3nc(OC4CC4)ccc3c2)c(C(N)=O)c1N
IC50 (AURKB; cell-free assay, inhibitor): > 10 µM

COc1cc(C[C@H]2C(=O)OC[C@@H]2Cc2ccc(OC)c(OC)c2)ccc1O
IC50 (PDE5A; enzyme activity, inhibitor): > 20 µM

Cc1ccc(C(C)C)cc1NC(=O)COC(=O)c1ccc(O)cc1O
IC50 (PPO3; enzyme activity, inhibitor): 1.8 µM

Cc1cc(Nc2cccc(Cl)c2)n2[nH]c(=O)nc2n1
IC50 (PFF0160c; enzyme activity, inhibitor): > 10 µM

Cc1ccc(C(C)C)cc1NC(=O)COC(=O)c1ccc(O)cc1
IC50 (PPO3; enzyme activity, inhibitor): 18 µM

Nc1nc(N)c(N=Nc2ccc([N+](=O)[O-])cc2)c(N)n1
IC50 (PPO3; enzyme activity, inhibitor, absorbance): 40.6 µM

CCN1C(=O)[C@@H]2Cc3c([nH]c4ccccc34)[C@@H](c3cccnc3)N2C1=O
IC50 (PDE5A; enzyme activity, inhibitor, FP): 0.15 µM

CC1Cc2ccccc2N1C(=O)NCCCCN(C)[C@@H]1Cc2cccc3[nH]c(=O)n(c23)C1 (mixture of isomers)
IC50 (5-hydroxytryptamine receptor 2A (HTR2A, Homo sapiens, UniProt P28223); ligand displacement, radioligand): 4.12 µM

Cc1cc(Nc2ccc(C(F)(F)F)cc2)n2nc(OCCN)nc2n1
IC50 (PFF0160c; enzyme activity, inhibitor): > 10 µM

Cc1ccc(N=Nc2c(N)nc(N)nc2Cl)cc1
IC50 (PPO3; enzyme activity, inhibitor, absorbance): 42 µM

CNCCOc1nc2nc(C)cc(Nc3ccc(C(F)(F)F)cc3)n2n1
IC50 (PFF0160c; enzyme activity, inhibitor): > 10 µM

O=C(CCN(Cc1ccncc1)Cc1ccc2c(c1)OCO2)NO
IC50 (MEP1A; enzyme activity, inhibitor): 0.474 µM

CNc1cc(Nc2ccc(C(F)(F)F)cc2)n2ncnc2n1
IC50 (PFF0160c; enzyme activity, inhibitor): 7.4 µM

CNCCOc1nc2nc(C)cc(Nc3ccc(S(F)(F)(F)(F)F)cc3)n2n1
IC50 (PFF0160c; enzyme activity, inhibitor): > 10 µM

CC[C@@H](C(=O)Nc1ccc(C(N)=O)c(F)c1)n1cc(OC)c(-c2cc(Cl)ccc2-n2cc(C(F)(F)F)nn2)cc1=O
IC50 (Vitamin K-dependent protein C (PROC, Homo sapiens, UniProt P04070); enzyme activity, inhibitor): > 10 µM

CCCSc1nc(Sc2nnnn2C)c2nnn(CCc3c[nH]c4ccccc34)c2n1
IC50 (KDM1A; enzyme activity, inhibitor, fluorescence): 0.253 µM

CC(C)C[C@H]1CC(=O)N2CCC[C@H]2C(=O)N[C@@H](CCCCCC(=O)NO)C(=O)N[C@@H](Cc2c[nH]c3ccccc23)C(=O)N1
IC50 (Histone deacetylase 2 (HDAC2, Homo sapiens, UniProt Q92769); enzyme activity, inhibitor): 0.0035 µM

O=C1[C@H]2Cc3c([nH]c4ccccc34)[C@@H](c3cccnc3)N2C(=O)N1c1ccc(Cl)cc1
IC50 (PDE5A; enzyme activity, inhibitor, FP): 4.99 µM

Cc1ccc(C(C)C)cc1NC(=O)COC(=O)/C=C/c1ccccc1
IC50 (PPO3; enzyme activity, inhibitor): 0.78 µM

CC(C)(C)N1C(=O)[C@H]2Cc3c([nH]c4ccccc34)[C@@H](c3cccnc3)N2C1=O
IC50 (PDE5A; enzyme activity, inhibitor, FP): 0.41 µM

O=C(NC1CC2(C1)CN(C(=O)c1cc3ccccc3c(=O)[nH]1)C2)c1c[nH]nn1
IC50 (PARP1; enzyme activity, inhibitor): 1.28 µM

COC(=O)[C@@H]1Cc2c([nH]c3ccccc23)[C@H](c2cccnc2)N1
IC50 (PDE5A; enzyme activity, inhibitor, FP): > 10 µM

COc1ccc(Nc2nc(N)c(C(=O)c3ccc(OC)c(OC)c3)s2)cc1
IC50 (Sphingosine kinase 1 (SPHK1, Homo sapiens, UniProt Q9NYA1); enzyme activity, inhibitor): ~3 µM

CN1C(=O)c2c(nn(Cc3ccc(-c4cccc(F)n4)cc3)c2Nc2ccccc2)N2C1=N[C@@H]1CCC[C@@H]12
IC50 (PDE5A; enzyme activity, inhibitor): > 0.1 µM

O=C(CCN(Cc1cccnc1)Cc1ccc2c(c1)OCO2)NO
IC50 (MEP1A; enzyme activity, inhibitor): 0.464 µM

COc1ccc(C2=NN(C3CCCCCC3)C(=O)[C@@H]3CC=CC[C@H]23)cc1-c1ccc(C(=O)NCC(N)=O)cc1 (relative stereo)
IC50 (3',5'-cyclic-AMP phosphodiesterase 4A (PDE4A, Homo sapiens, UniProt P27815); enzyme activity, inhibitor): 0.316 µM

C#CCSc1nc(Sc2nnnn2-c2cccnc2)c2nnn(Cc3ccccc3Cl)c2n1
IC50 (KDM1A; enzyme activity, inhibitor, fluorescence): 0.127 µM

CN(C)CCOc1ccc(-c2nc(-c3ccncc3)c(-c3ccc4c(c3)CC/C4=N\O)[nH]2)cc1
IC50 (Serine/threonine-protein kinase A-Raf (ARAF, Homo sapiens, UniProt P10398); enzyme activity, inhibitor; lysate): > 10 µM

N[C@@]1(C(=O)O)CC[C@]12CC[C@H]2C(=O)O
IC50 (Glutamate racemase (Helicobacter pylori J99, UniProt Q9ZLT0); enzyme activity, inhibitor): 18000 µM
